Assay results as given in paper PMC11937985 (Journal of Clinical Pharmacology, 2024).
Where two headings read alike, the source gives them in different places.

What was measured:
[1] = Safety and tolerability assessment in the phase 1 study; assay type: in vivo, human
Outline: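 Healthy postmenopausal smokers and nonsmokers received oral test compound 30 mg on Day 1 after a 10-h fast. Oral fluvoxamine 50 mg was given on Day 3 evening, twice daily on Days 4–9, and on Day 10 morning. On Day 7 the test compound was co-dosed fasted. AEs were recorded from consent to end of study, in all subjects dosed at least once.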

[2] = 20‐ to 60‐mg dose range; cited from earlier work
[3] = fezolinetant 45 mg, pooled 12-week data, cited from earlier work
[4] = assay type: in vivo, human
[5] = assay type: in vitro ADME, human; settings: preliminary assay; rate of degradation could not be determined precisely
[6] = fezolinetant + fluvoxamine vs fezolinetant alone

## COCCCC/C(=N\OCCN)c1ccc(C(F)(F)F)cc1 [fluvoxamine]
[1]; 18 subjects
  dizziness (TEAE), subjects reporting: one subject
  erythema (TEAE), subjects reporting: 11.1%
  orthostatic intolerance (TEAE), subjects reporting: one subject
  subjects with TEAE considered drug related by the investigator: 5.6%

## Cc1nsc(-c2nnc3n2CCN(C(=O)c2ccc(F)cc2)[C@@H]3C)n1 [Fezolinetant]
[2]
  dose dependence of Cmax and total exposure (AUC): increased linearly
[3]; current smokers
  LS mean difference in VMS frequency versus placebo: −3.48
[3]; former/never smokers
  LS mean difference in VMS frequency versus placebo: −2.32
[4]; female, human, plasma, oral, 30 mg
  Tmax: 1 h
[4]; fezolinetant 30 mg + fluvoxamine, nonsmoker n = 9
  tmax, Median [min–max]: 1.50 [1.00‐4.00] h
[4]; fezolinetant 30 mg + fluvoxamine, smoker n = 9
  tmax, Median [min–max]: 1.50 [1.48‐4.00] h
[4]; fezolinetant 30 mg alone, nonsmoker n = 9
  tmax, Median [min–max]: 1.00 [0.983‐2.00] h
[4]; fezolinetant 30 mg alone, smoker n = 9
  tmax, Median [min–max]: 1.00 [1.00‐1.50] h
[4]; [6]
  increase in half-life on co-administration with fluvoxamine: ~5.6 fold
  increase in total exposure on co-administration with fluvoxamine: approximately 9 fold
[4]; smokers vs nonsmokers
  exposure decrease by smoking: about 50%
[5]
  metabolic stability: highly stable
[1]; all treatment periods, 18 TEAEs, 18 subjects enrolled
  subjects with TEAEs, overall: 44.4%
[1]; single oral 30-mg dose of fezolinetant co-administered with fluvoxamine, healthy postmenopausal women
  safety and tolerability: safe and well tolerated
